We go through 21 compounds from ChEMBL document CHEMBL4196238, “Synthesis and Antiviral Evaluation of Carbocyclic Nucleoside Analogs of Nucleoside Reverse Transcriptase Translocation Inhibitor MK-8591 (4'-Ethynyl-2-fluoro-2'-deoxyadenosine)” (J Med Chem, 2018).

A value given as a limit tells only on which side of the number the result lay.

Data set [1] deals with Human immunodeficiency virus 1. As to the kind of experiment: Antiviral activity against HIV1 infected in human PBMC incubated for 24 hrs in presence of 10% NHS by GFP based single cycle HIV replication assay. The conditions noted are these: Human immunodeficiency virus 1, PBMC. The data set is classed as functional, organism-based. Summed up:
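Human PBMCs infected with wild-type HIV-1 were tested in a single-cycle HIV replication assay containing 10% normal human serum (NHS), and IC50 values were determined.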

Data set [2] is described as follows: Cytotoxicity in human MT4 cells expressing GFP assessed as reduction in cell viability incubated for 48 hrs by cell-titer-Glo luminescent cell viability assay. The data set is classed as cell-based. Summed up:
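CC50 values were determined in the MT4 cell line under 10% NHS conditions.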

Data set [3] can be described thus: AUC (0 to infinity) in Sprague-Dawley rat at 2 mg/kg, po. The data set is classed as ADME, organism-based. The conditions noted are these: in vivo. Also noted: dose 2 mg/kg, time infinity, route oral. Summed up: (§1)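 Male Sprague–Dawley rats were dosed intravenously at 1 mg/kg or orally at 2 mg/kg, and pharmacokinetic parameters were derived from plasma data for each route.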

A short description of data set [4]: Clearance in Sprague-Dawley rat at 1 mg/kg, iv. The data set is classed as ADME, organism-based. The conditions noted are these: in vivo. Summed up:
as §1

Data set [5] is described as follows: Oral bioavailability in Sprague-Dawley rat at 2 mg/kg. The data set is classed as ADME, organism-based. The conditions noted are these: in vivo. Summed up:
as §1

Data set [6] can be described thus: Half life in Sprague-Dawley rat at 1 mg/kg, iv. The data set is classed as ADME, organism-based. The conditions noted are these: in vivo. Summed up:
as §1

A short description of data set [7]: AUC (0 to infinity) in Sprague-Dawley rat at 1 mg/kg, iv. The data set is classed as ADME, organism-based. Also noted: dose 1 mg/kg, time infinity, route intravenous. The conditions noted are these: in vivo. Summed up: as §1
Data set [8] can be described thus: Half life in human CD4+ CEM cells at 0.1 to 10 uM by HPLC method. The data set is classed as ADME, cell-based, CCRF-CEM.
The target in data set [9] is Human immunodeficiency virus type 1 reverse transcriptase (Human immunodeficiency virus 1, UniProt Q72547). The data set can be described thus: Inhibition of full-length wild-type HIV1 reverse transcriptase expressed in Escherichia coli BL21(DE3) pre-incubated for 30 mins before addition of template/primer substrate and measured after 90 mins.
A short description of data set [10]: AUC (0 to infinity) in Sprague-Dawley rat at 5 mg/kg, po. The data set is classed as ADME, organism-based. Details: dose 5 mg/kg, time infinity, route oral. The conditions noted are these: in vivo.
Data set [11] can be described thus: Oral bioavailability in Sprague-Dawley rat at 5 mg/kg. The data set is classed as ADME, organism-based. The conditions noted are these: in vivo.

As usually defined, the IC50 is the point on the concentration scale where inhibition reaches its midpoint. As usually defined, the CC50 is the concentration at which the toxic effect on the cells reaches its halfway point. Regarding `C#C[C@@]1(CO[P@@](=O)(N[C@@H](C)C(=O)OC(C)C)Oc2ccccc2)C[C@H](n2cnc3c(OCC)nc(N)nc32)C[C@H]1O`, in data set [1], the concentration for half-maximal inhibition (IC50) turned out to be 382 nM. The CC50 at 48 h in data set [2] was more than 4200 nM.

By AUC(0-inf) is commonly meant total exposure, with the tail of the curve extrapolated. Read a low AUC(0-inf) as low exposure. A word on the clearance: it is the volume of plasma or blood freed of the substance per unit of time. Low values mean inefficient removal, high ones efficient removal. By bioavailability is commonly meant the share of a dose that reaches the circulation, judged against a reference dose that is usually intravenous. Low values mean little systemic uptake, high ones much systemic uptake. One may read the half-life as how long it takes for the measured level to halve. Read a high half-life as slow decline. Consider `C#C[C@]1(CO)C[C@@H](n2cnc3c(=O)[nH]c(N)nc32)C[C@@H]1O`, for which, in data set [1], the IC50 was determined as 24 nM. The area under the curve AUC(0-inf) was found to be 3.3 µM·h in data set [3] and 1.82 µM·h in [7]. The same compound gave a clearance in [4] of 32.4 mL/min/kg. The compound also showed a bioavailability in data set [5] of 91%. The compound further had a half-life in data set [6] of 9.8 h. Moreover, the CC50 at 48 h in [2] is more than 42000 nM.

As for `C#C[C@@]1(CO)C[C@H](n2cnc3c(=O)[nH]c(N)nc32)C[C@H]1O`, in [1], the IC50 is more than 2100 nM. Besides, the 50% cytotoxic concentration (CC50) at 48 h in [2] is more than 42000 nM.

As for `C#C[C@]1(CO[P@@](=O)(N[C@@H](C)C(=O)OC(C)C)Oc2ccccc2)C[C@@H](n2cnc3c(OCC)nc(N)nc32)C[C@@H]1O`, the IC50 in [1] was 3 nM. In addition, the 50% cytotoxic concentration (CC50) at 48 h in data set [2] was more than 42000 nM.

For `C#C[C@]1(COP(=O)(O)OP(=O)(O)OP(=O)(O)O)O[C@@H](n2cnc3c(N)nc(F)nc32)C[C@@H]1O`, the half-life at up to 10 µM in [8] is more than 120 h.

On to `N#CC1(CO)CC(n2cnc3c(N)nc(F)nc32)CC1O` (racemic), for which the IC50 in [1] is more than 2100 nM. The cytotoxic concentration (CC50) at 48 h in data set [2] is more than 42000 nM.

With `C#CC1(COP(=O)(O)OP(=O)(O)OP(=O)(O)O)CC(n2cc(C)c(=O)[nH]c2=O)CC1O` (racemic), inhibition in data set [9] was half-maximal at 114 nM (IC50).

Consider `Cc1cn(C2CC(O)C(C#N)(CO)C2)c(=O)[nH]c1=O` (racemic), for which the IC50 in data set [1] is more than 2100 nM. Further, the cytotoxic concentration (CC50) at 48 h in data set [2] was more than 42000 nM.

Compound `C#CC1(COP(=O)(O)OP(=O)(O)OP(=O)(O)O)CC(n2cnc3c(N)nc(Cl)nc32)CC1O` (racemic) gave a half-inhibitory concentration (IC50) in data set [9] of 20200 nM.

As to `N#CC1(CO)CC(n2cnc3c(=O)[nH]c(N)nc32)CC1O` (racemic), in data set [1], the 50% inhibitory concentration (IC50) was 1150 nM. Moreover, in data set [2], the CC50 at 48 h was more than 42000 nM.

With `C#CC1(CO)CC(n2cnc3c(=O)[nH]c(N)nc32)CC1O` (racemic), the IC50 in [1] turned out to be 33 nM. For the same compound, the 50% cytotoxic concentration (CC50) at 48 h in [2] was more than 42000 nM.

`Cc1cn(C2CC(O)C(C#N)(COP(=O)(O)OP(=O)(O)OP(=O)(O)O)C2)c(=O)[nH]c1=O` (racemic) registered an IC50 in data set [9] of 523 nM.

For the compound `C#CC1(COP(=O)(O)OP(=O)(O)OP(=O)(O)O)CC(n2cnc3c(N)nc(F)nc32)CC1O` (racemic), the midpoint of inhibition in data set [9], the IC50, lay at 3460 nM.

For `C#CC1(CO)CC(n2cc(C)c(=O)[nH]c2=O)CC1O` (racemic), the 50% inhibitory concentration (IC50) in [1] is more than 2100 nM. Moreover, the half-maximal cytotoxic concentration (CC50) at 48 h in [2] was more than 42000 nM.

In the case of `C#CC1(CO)CC(n2cnc3c(N)nc(Cl)nc32)CC1O` (racemic), the IC50 in [1] was determined as 232 nM. The CC50 at 48 h in data set [2] is more than 42000 nM.

Consider `C#CC1(CO)CC(n2cnc3c(N)nc(F)nc32)CC1O` (racemic), for which the IC50 in [1] was 201 nM. In data set [2], the half-maximal cytotoxic concentration (CC50) at 48 h was more than 42000 nM.

Consider `N#CC1(COP(=O)(O)OP(=O)(O)OP(=O)(O)O)CC(n2cnc3c(=O)[nH]c(N)nc32)CC1O` (racemic), for which the IC50 in data set [9] amounted to 444 nM.

For the compound `C#CC1(COP(=O)(O)OP(=O)(O)OP(=O)(O)O)CC(n2cnc3c(=O)[nH]c(N)nc32)CC1O` (racemic), the 50% inhibitory concentration (IC50) in [9] is 324 nM.

Take `C#C[C@]1(CO)O[C@@H](n2cnc3c(N)nc(F)nc32)C[C@@H]1O` [ISLATRAVIR]: the IC50 in data set [1] was 0.21 nM. Moreover, the clearance in [4] came to 72 mL/min/kg. Moreover, the AUC(0-inf) is 5 µM·h in data set [10] and 0.78 µM·h in [7]. In data set [11], this compound displayed a bioavailability of more than 100%. Besides, in data set [6], the half-life was 0.7 h. Moreover, the CC50 at 48 h in [2] is more than 4200 nM.

As to `Nc1ccn([C@@H]2CS[C@H](COP(=O)(O)OP(=O)(O)OP(=O)(O)O)O2)c(=O)n1` [LAMIVUDINE TRIPHOSPHATE], in [9], the IC50 turned out to be 15 nM.

Take `Nc1ccn([C@@H]2CS[C@H](CO)O2)c(=O)n1` [LAMIVUDINE]: in data set [1], the 50% inhibitory concentration (IC50) amounted to 171 nM. Besides, the cytotoxic concentration (CC50) at 48 h in data set [2] was more than 42000 nM.
